Here are results for 83 variants from the RNAGym collection of RNA variant scans (doi:10.1038/s41586-018-0170-7).

The labels stand for the following.
B1: tRNA (parent)
chain: GUUCCGUUGGCGUAAUGGUAACGCGUCUCCCUCCUAAGGAGAAGACUGCGGGUUCGAGUCCCGUACGGAACG

Variants of B1 are the subject of this series. Kind of series: yeast fitness, log relative to wild type (ln ratio); higher = fitter; tRNA-Arg(CCU), competitive growth, 37 C, 1 M NaCl. In outline:
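Fitness is the natural log of each genotype's generations divided by the wild type's. Generations were derived as OD-scaled log2 output/input frequency from 125 bp paired-end Illumina counts, weighting replicates by inverse variance. Pools of the tRNA-Arg(CCU) variant library, on a HIS3 centromeric plasmid in BY4742 lacking the chromosomal gene, grew ~6.5 generations (~26.5 h) in SC-HIS 1M NaCl at 37 °C after 4 generations in SC-HIS at 30 °C.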
For the variant G1A U2C G6U C27U A43C C66A A69G A70G C71U, the “yeast fitness (ln)” value was -0.272.

Consider G1A U2C G6A C46U A70G C71U, for which the “yeast fitness (ln)” value was -0.00868.

For the variant G1A U2C G6A C27U C66U A69G A70G C71U, the “yeast fitness (ln)” value was -0.0671.

With G1A U2C G6U C66A A70U C71U, the “yeast fitness (ln)” value is -0.16.

Take G1A U2C G6A C46U C71U: the “yeast fitness (ln)” value is -0.108.

As for G1A U2C G6U, the “yeast fitness (ln)” value is -0.00557.

For the variant G1A U2C G6A C46U A70U, the “yeast fitness (ln)” value is -0.0702.

Consider G1A U2C G6A C46U A70G, for which the “yeast fitness (ln)” value is -0.179.

For G1A U2C G6A C27U A70G C71U, the “yeast fitness (ln)” value was -0.273.

G1A U2C G6A C27U C46U C66U A69G A70G: the “yeast fitness (ln)” value is -0.364.

For the variant G1A U2C G6A C27U C46U C66U A69G A70U, the “yeast fitness (ln)” value is -0.0756.

G1A U2C G6U C66A A70G C71U: the “yeast fitness (ln)” value was -0.0113.

For the variant G1A U2C G6U A70U C71U, the “yeast fitness (ln)” value is -0.158.

For the variant G1A U2C G6U C46U A70G C71U, the “yeast fitness (ln)” value is -0.00847.

Take G1A U2G A43C C46U A69G A70U C71U: the “yeast fitness (ln)” value was -0.29.

In the case of G1A U2C G6A C27U C46U C66U A69G A70G C71U, the “yeast fitness (ln)” value was -0.0405.

In the case of G1A U2C G6U C46U A69G C71U, the “yeast fitness (ln)” value was -0.0722.

As to G1A U2G C27U A43C C46U A70G C71U, the “yeast fitness (ln)” value was -0.223.

With G1A U2C G6U C27U A69G A70U C71U, the “yeast fitness (ln)” value was -0.467.

Take G1A U2C G6U C27U A43C C46U C66U A69G A70G: the “yeast fitness (ln)” value was -0.279.

For the variant G1A U2C G6U C27U A43C C46U C66U A69G A70U, the “yeast fitness (ln)” value was -0.472.

As for G1A U2C G6U C27U, the “yeast fitness (ln)” value was -0.0816.

In the case of G1A U2C G6U C46U C66A A69G A70G, the “yeast fitness (ln)” value is -0.139.

For G1A U2C G6U C46U C66A A69G A70U, the “yeast fitness (ln)” value came to 0.0136.

On to G1A U2C G6U C27U C46U C66A A69G A70G C71U, for which the “yeast fitness (ln)” value was -0.0613.

Turning to G1A U2C G6U C27U A69G A70G C71U, the “yeast fitness (ln)” value was -0.22.

As for G1A U2C G6A C27U A43C C46U C66U A70G C71U, the “yeast fitness (ln)” value is -0.0245.

With G1A U2C G6U C27U C46U C66A A70G, the “yeast fitness (ln)” value was -0.0541.

G1A U2C G6U C27U C46U C66A A70U: the “yeast fitness (ln)” value was -0.0687.

For G1A U2G A43C C66A A70G C71U, the “yeast fitness (ln)” value was -0.333.

With G1A U2C G6A C46U C66U A70G C71U, the “yeast fitness (ln)” value was 0.0112.

Turning to G1A U2C G6U C27U C46U C66U C71U, the “yeast fitness (ln)” value was -0.196.

As to G1A U2G A43C C66U A69G A70G C71U, the “yeast fitness (ln)” value is -0.457.

For the variant G1A U2C G6U C27U A43C C46U C66A A69G A70G C71U, the “yeast fitness (ln)” value is -0.0612.

Regarding G1A U2C G6U A43C C46U C66U A70U C71U, the “yeast fitness (ln)” value was -0.235.

On to G1A U2C G6U C27U A43C C46U C66U A70G C71U, for which the “yeast fitness (ln)” value is -0.0871.

As for G1A U2G C27U A43C A69G A70G C71U, the “yeast fitness (ln)” value is -0.262.

In the case of G1A U2C G6A C46U A70U C71U, the “yeast fitness (ln)” value is -0.00949.

As to G1A U2C G6U C46U C66U A69G A70G C71U, the “yeast fitness (ln)” value is -0.0644.

Consider G1A U2C G6U C46U C66U A70G C71U, for which the “yeast fitness (ln)” value was -0.0224.

On to G1A U2C G6U C27U A43C C46U A69G A70G C71U, for which the “yeast fitness (ln)” value was -0.267.

As to G1A U2C G6U A43C C66A A70G C71U, the “yeast fitness (ln)” value was -0.0204.

On to G1A U2G, for which the “yeast fitness (ln)” value was -0.0263.

For G1A U2G A43C A70G, the “yeast fitness (ln)” value was -0.108.

Consider G1A U2G A43C A70U, for which the “yeast fitness (ln)” value was -0.33.

As to G1A U2C G6A C46U C66A A70U C71U, the “yeast fitness (ln)” value is -0.102.

For the variant G1A U2C G6U C46U C66U A70U, the “yeast fitness (ln)” value is -0.0663.

As to G1A U2C G6U C46U C66U A70G, the “yeast fitness (ln)” value was -0.265.

As to G1A U2C G6U C27U A43C C46U C66A A70U C71U, the “yeast fitness (ln)” value was -0.124.

G1A U2C G6A C46U A69G A70U: the “yeast fitness (ln)” value is -0.0526.

In the case of G1A U2C G6A C27U C46U A70G C71U, the “yeast fitness (ln)” value is -0.0986.

As to G1A U2C G6U C66U A70G C71U, the “yeast fitness (ln)” value was -0.0525.

Take G1A U2C G6U C27U A43C C46U A70U C71U: the “yeast fitness (ln)” value was -0.177.

For G1A U2G A43C C66A A69G A70G C71U, the “yeast fitness (ln)” value is -0.329.

Take G1A U2G C27U A43C C46U A69G: the “yeast fitness (ln)” value was -0.212.

Take G1A U2C G6U A43C A69G A70U C71U: the “yeast fitness (ln)” value was -0.248.

On to G1A U2C G6U C66U A69G A70U, for which the “yeast fitness (ln)” value was -0.244.

On to G1A U2C G6U C66U A69G A70G, for which the “yeast fitness (ln)” value is -0.362.

Turning to G1A U2C G6U C27U A43C C46U A70G C71U, the “yeast fitness (ln)” value is -0.198.

For the variant G1A U2G A43C C46U C71U, the “yeast fitness (ln)” value was -0.115.

For the variant G1A U2C G6A C27U A43C C46U C66U A69G A70U, the “yeast fitness (ln)” value is -0.416.

Consider G1A U2C G6A C27U A43C C46U C66U A69G A70G, for which the “yeast fitness (ln)” value was -0.0972.

As for G1A U2G A43C C66A A70G, the “yeast fitness (ln)” value is -0.241.

Regarding G1A U2G A43C C66A A70U, the “yeast fitness (ln)” value is -0.12.

Take G1A U2C G6A C46U: the “yeast fitness (ln)” value came out at 0.00156.

For G1A U2C G6U C66A A69G A70G C71U, the “yeast fitness (ln)” value was -0.0278.

Regarding G1A U2G C27U A43C C46U A69G A70G C71U, the “yeast fitness (ln)” value was -0.221.

As for G1A U2C G6A C46U C66U, the “yeast fitness (ln)” value was -0.16.

For G1A U2C G6U C27U C66U A69G A70G C71U, the “yeast fitness (ln)” value is -0.251.

Take G1A U2G A43C C46U C66U A70U C71U: the “yeast fitness (ln)” value is -0.242.

As to G1A U2G A43C C66U A70U C71U, the “yeast fitness (ln)” value is -0.333.

G1A U2C G6U C27U C46U C66A A70U C71U: the “yeast fitness (ln)” value was -0.264.

On to G1A U2C G6A C66U, for which the “yeast fitness (ln)” value is -0.121.

As for G1A U2C G6U C46U, the “yeast fitness (ln)” value turned out to be 0.0116.

With G1A U2C G6U C27U C46U C66U A70U C71U, the “yeast fitness (ln)” value is -0.284.

Turning to G1A U2C G6U C27U C46U A70U, the “yeast fitness (ln)” value is -0.157.

Consider G1A U2C G6U C27U C46U A70G, for which the “yeast fitness (ln)” value is -0.129.

Turning to G1A U2C G6A C27U A43C C46U A70G C71U, the “yeast fitness (ln)” value was -0.149.

For the variant G1A U2G A70U C71U, the “yeast fitness (ln)” value is 0.00659.

In the case of G1A U2G A43C C46U C66A C71U, the “yeast fitness (ln)” value is -0.138.

Consider G1A U2C G6A C27U C66U A69G A70U, for which the “yeast fitness (ln)” value was -0.0942.

Consider G1A U2G A43C C66U C71U, for which the “yeast fitness (ln)” value was -0.257.

Take G1A U2C G6U A43C A70U: the “yeast fitness (ln)” value is -0.153.
